According to ChEMBL document CHEMBL4376840, “Application of Fluorine- and Nitrogen-Walk Approaches: Defining the Structural and Functional Diversity of 2-Phenylindole Class of Cannabinoid 1 Receptor Positive Allosteric Modulators” (J Med Chem, 2020):
Activity calls are given as the source filed them. No cut-off for these calls is given here.

Tests used:
Mus musculus [1] = assay: Potentiation of […] WIN55212-2-induced reduction in intraocular pressure in ocular normotensive C57BL/6J mouse assessed as change in IOP at 0.2% administered topically to eye measured after 1 hr by tonometry; type: functional
Mus musculus [2] = assay: Antinociceptive activity in C57BL/6 mouse at 3 to 10 mg/kg, ip after 20 mins post treatment by warm water tail-flick assay; type: functional, organism-based
Mus musculus [3] = assay: Potentiation of […] WIN55212-2-induced reduction in intraocular pressure in ocular normotensive C57BL/6J mouse assessed as change in IOP at 0.2% administered topically to eye measured after 6 hrs by tonometry; type: functional
[4] = buffer, pH 7.4, 2 h
[5] = Toxicity in C57BL/6 mouse assessed as catalepsy at 0.1 to 10 mg/kg, ip after 5 mins by bar holding assay; type: organism-based; conditions: in vivo
Outline: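 Male C57BL/6 mice were given 0.1 – 10 mg/kg compound or vehicle (1:1:18 ethanol:cremaphor:saline). Catalepsy was assessed at 5 min as % MPE with a 60 sec maximum. n = 5–6.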

[6] = human, microsomes, 1 µM
Mus musculus [7] = assay: Reduction of intraocular pressure in ocular hypertensive NEE mouse harboring Sh3pxd2b deletion mutant at 0.2% administered topically to eye after 6 hrs by tonometry; type: functional
Outline: (§1)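 Ocular hypertensive NEE mice (1 bp deletion in Sh3pxd2b) received topical 0.2% compound alone. IOP change from baseline (time 0) was measured at 1, 6 and 12 h; paired t-tests.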

[8] = rat, microsomes, 1 µM
Mus musculus [9] = assay: Potentiation of […] WIN55212-2-induced reduction in intraocular pressure in ocular normotensive C57BL/6J mouse assessed as change in IOP at 0.2% administered topically to eye measured after 12 hrs by tonometry; type: functional
[10] = Half life in human liver microsomes at 1 uM up to 45 mins in presence of NADPH by LC-MS/MS analysis
[11] = biological target: Cannabinoid receptor 1 (Mus musculus) (UniProt P47746); assay: Positive allosteric modulation activity at CB1 receptor in C57BL/6 mouse hippocampal neurons assessed as increase in depolarization-induced suppression of excitation at 1 uM at -70 mV holding potential by whole cell patch clamp assay
Mus musculus [12] = assay: Reduction of intraocular pressure in ocular hypertensive NEE mouse harboring Sh3pxd2b deletion mutant at 0.2% administered topically to eye after 12 hrs by tonometry; type: functional, organism-based; outline: as §1
[13] = Half life in rat liver microsomes at 1 uM up to 45 mins in presence of NADPH by LC-MS/MS analysis
[14] = Toxicity in C57BL/6 mouse assessed as effect on hypothermia at 0.1 to 10 mg/kg, ip after 15 mins by thermometric method; type: organism-based; conditions: in vivo
Outline: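 Male C57BL/6 mice were given 0.1 – 10 mg/kg compound or vehicle (1:1:18 ethanol:cremaphor:saline). Body temperature was measured at 15 min and expressed relative to vehicle (100%). n = 5–6.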

Mus musculus [15] = assay: Reduction of intraocular pressure in ocular hypertensive NEE mouse harboring Sh3pxd2b deletion mutant at 0.2% administered topically to eye after 1 hr by tonometry; type: functional; outline: as §1

Cannabinoid receptor 1 (Mus musculus), sequence (P47746 whole entry): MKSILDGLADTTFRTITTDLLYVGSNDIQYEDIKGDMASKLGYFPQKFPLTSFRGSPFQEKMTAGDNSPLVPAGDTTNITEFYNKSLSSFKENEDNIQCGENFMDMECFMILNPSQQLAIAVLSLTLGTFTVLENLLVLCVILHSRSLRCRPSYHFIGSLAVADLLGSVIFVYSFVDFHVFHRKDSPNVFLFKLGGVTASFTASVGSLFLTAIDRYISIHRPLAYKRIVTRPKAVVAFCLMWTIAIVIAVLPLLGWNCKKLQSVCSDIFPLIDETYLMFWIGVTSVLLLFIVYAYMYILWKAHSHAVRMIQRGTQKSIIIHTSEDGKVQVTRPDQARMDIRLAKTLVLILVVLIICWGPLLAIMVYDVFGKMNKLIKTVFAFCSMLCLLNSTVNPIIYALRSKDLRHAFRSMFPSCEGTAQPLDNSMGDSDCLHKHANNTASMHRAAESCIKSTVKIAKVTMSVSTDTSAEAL

With O=[N+]([O-])CC(c1ncccc1F)c1c(-c2ccccc2)[nH]c2ccccc12 (stereo not given) the Activity (Mus musculus [1]) was -0.7 mmHg, the Activity (Mus musculus [2]) was “inactive” and the Activity (Mus musculus [3]) was -0.6 mmHg. For the same molecule, the Kinetic_solubility [4] was 3.13 µM, the Activity [5] was “Non-Toxic” and the CLH [6] was 84.5 µL/min. It also gave an Activity (Mus musculus [7]) of 3.6 mmHg, a CLH [8] of 556 µL/min and an Activity (Mus musculus [9]) of 0.1 mmHg. For the same molecule, the t1/2 [10] was 27.4 min, the Activity [11] was “Active” and the inhibition (Mus musculus [12]) was “inactive”. The t1/2 [13] was 4.08 min, the Activity [14] was “Non-Toxic” and the Activity (Mus musculus [15]) was 2.5 mmHg.
